Experimental data as given in ChEMBL document CHEMBL1130340, “Semisynthetic derivatives of purpuromycin as potential topical agents for vaginal infections” (1997).
Values after ≈ are worked out from the molar mass of the structure shown.

Legend:
Format in all cases: functional
[1] = system: Staphylococcus haemolyticus; experiment: In vitro antimicrobial activity against Staphylococcus haemolyticus L602
How it was run: (§1)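 Broth microdilution MIC in Oxoid Iso-Sensitest broth; inoculum about 10^4 cfu/mL; 37 °C for 20–24 h.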

[2] = system: Pseudomonas aeruginosa; experiment: In vitro antimicrobial activity against Pseudomonas aeruginosa ATCC 10145; how it was run: as §1
[3] = system: Staphylococcus aureus; experiment: In vitro antimicrobial activity against Staphylococcus aureus L165; how it was run: as §1
[4] = system: Neisseria gonorrhoeae; experiment: In vitro antimicrobial activity against Neisseria gonorrhoeae L997
How it was run: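 Broth microdilution MIC in GC Base broth plus 1% (v/v) IsoVitaleX; inoculum about 10^4 cfu/mL; 37 °C.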

[5] = system: Bacteroides fragilis; experiment: In vitro antimicrobial activity against Bacteroides fragilis ATCC 25285
How it was run: (§2)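 Anaerobe MIC by broth microdilution in Wilkins-Chalgren broth; inoculum 5 × 10^5 cfu/mL; 37 °C.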

[6] = system: Haemophilus influenzae; experiment: In vitro antimicrobial activity against Haemophilus influenza ATCC 19418
How it was run: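 Broth microdilution MIC in Brain Heart Infusion broth plus 1% (v/v) supplement C; inoculum about 10^4 cfu/mL; 37 °C.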

[7] = system: Streptococcus pneumoniae; experiment: In vitro antimicrobial activity against Streptococcus pneumoniae L44
How it was run: (§3)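 Streptococci: broth microdilution MIC in Todd Hewitt broth; inoculum about 10^4 cfu/mL; 37 °C, 20–24 h.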

[8] = system: Staphylococcus epidermidis; experiment: In vitro antimicrobial activity against Staphylococcus epidermidis ATCC 12228; how it was run: as §1
[9] = system: Proteus vulgaris; experiment: In vitro antimicrobial activity against Proteus vulgaris ATCC881; how it was run: as §1
[10] = system: Staphylococcus aureus; experiment: In viro antimicrobial activity against Staphylococcus aureus L165 10 x e+6 cfu/ml
How it was run: (§4)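 Broth microdilution MIC against S. aureus L165 in Iso-Sensitest broth, 37 °C, 20–24 h.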

[11] = system: Escherichia coli; experiment: In vitro antimicrobial activity against Escherichia coli L47; how it was run: as §1
[12] = system: Candida albicans; experiment: In vitro antimicrobial activity against Candida albicans L145
How it was run: (§5)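 Candida: broth microdilution MIC in phosphate-buffered Yeast Nitrogen Base broth with glucose (1% w/v) and L-asparagine (0.15% w/v); inoculum about 10^4 cfu/mL; 37 °C, 20–24 h.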

[13] = system: Streptococcus pyogenes; experiment: In vitro antimicrobial activity against Streptococcus pyogenes L49; how it was run: as §3
[14] = system: Staphylococcus aureus; experiment: In vitro antimicrobial activity against Staphylococcus aureus L1 65 30% bovine serum; how it was run: as §4
[15] = system: Enterococcus faecalis; experiment: In vitro antimicrobial activity against Enterococcus faecalis ATCC 7080; how it was run: as §1
[16] = system: Cutibacterium acnes; experiment: In vitro antimicrobial activity against Propionibacterium acnes ATCC 6919; how it was run: as §2
[17] = system: Trichomonas vaginalis; experiment: Antimicrobial activity against Trichomonas vaginalis
How it was run: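 Broth microdilution in Trichomonas Culture Medium Base plus 10% horse serum; about 10^5 cells/mL; 48 h at 37 °C under N2-CO2-H2; MIC read by microscopy for viable (motile) protozoa.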

[18] = system: Candida; experiment: Minimum inhibition concentration for 50% inhibition against Candida species; how it was run: as §5
[19] = system: Candida albicans; experiment: In vitro antimicrobial activity against Candida albicans (24); how it was run: as §5
[20] = system: Gardnerella vaginalis; experiment: In vitro antimicrobial activity against Gardnerella vaginalis (MIC90)
How it was run: (§6)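 Agar dilution MIC in Casman medium with 5% (v/v) whole and 0.15% (v/v) lysed rabbit blood; inoculum about 10^5 cfu; 48 h at 37 °C under N2-CO2-H2 (80:10:10).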

[21] = system: Gardnerella vaginalis; experiment: In vitro antimicrobial activity against Gardnerella vaginalis (MIC50); how it was run: as §6
[22] = system: Candida; experiment: Minimum inhibition concentration for 90% inhibition against Candida species; how it was run: as §5
[23] = system: Candida tropicalis; experiment: In vitro antimicrobial activity against Candida tropicalis; how it was run: as §5
[24] = system: Nakaseomyces glabratus; experiment: In vitro antimicrobial activity against Candida glabrata (1); how it was run: as §5
[25] = system: Staphylococcus aureus; experiment: In vitro antimicrobial activity against Staphylococcus aureus L165 30% bovine serum; how it was run: as §4
[26] = system: Candida tropicalis; experiment: In vitro antimicrobial activity against Candida tropicalis (2); how it was run: as §5
[27] = system: Candida albicans; experiment: In vitro antimicrobial activity against Candida albicans(24); how it was run: as §5
[28] = system: Staphylococcus aureus; experiment: In viro antimicrobial activity against Staphylococcus aureus L16510 x e+6 cfu/ml; how it was run: as §4

Row | MIC [2] | MIC [3] | MIC [4] | MIC [5] | MIC [6] | MIC [7] | MIC [8] | MIC [9] | MIC [10] | MIC [11] | MIC [12] | MIC [13] | MIC [14] | MIC [15] | MIC [16] | MIC [17] | MIC50 [18] | MIC90 [20] | MIC50 [21] | Compound | MIC [1] | other results
1 | > 128 µg/mL | 0.03 µg/mL (≈ 0.0531 µM) | 0.06 µg/mL (≈ 0.106 µM) | 0.03 µg/mL (≈ 0.0531 µM) | 0.13 µg/mL (≈ 0.23 µM) | 0.03 µg/mL (≈ 0.0531 µM) | 0.016 µg/mL (≈ 0.0283 µM) | > 128 µg/mL | 0.03 µg/mL (≈ 0.0531 µM) | > 128 µg/mL | > 128 µg/mL | 0.13 µg/mL (≈ 0.23 µM) | 2 µg/mL (≈ 3.54 µM) | 0.06 µg/mL (≈ 0.106 µM) | – | – | – | – | – | CCCNc1cc(O)c2c(c1O)C(=O)C1=C(CC3(CC(O)c4cc5cc(C(=O)OC)oc(=O)c5c(O)c4O3)O1)C2=O (stereo not drawn) | 0.06 µg/mL (≈ 0.106 µM) | –
2 | > 128 µg/mL | 0.13 µg/mL (≈ 0.231 µM) | 0.06 µg/mL (≈ 0.107 µM) | 0.5 µg/mL (≈ 0.889 µM) | 0.13 µg/mL (≈ 0.231 µM) | 0.03 µg/mL (≈ 0.0533 µM) | 0.13 µg/mL (≈ 0.231 µM) | > 128 µg/mL | 0.13 µg/mL (≈ 0.231 µM) | > 128 µg/mL | > 128 µg/mL | 0.13 µg/mL (≈ 0.231 µM) | 2 µg/mL (≈ 3.56 µM) | 0.13 µg/mL (≈ 0.231 µM) | 0.016 µg/mL (≈ 0.0284 µM) | – | – | – | – | COC(=O)c1cc2cc3c(c(O)c2c(=O)o1)OC1(CC2=C(O1)C(=O)c1c(O)c(NCC#N)cc(O)c1C2=O)CC3O (stereo not drawn) | 0.13 µg/mL (≈ 0.231 µM) | –
3 | > 128 µg/mL | 0.03 µg/mL (≈ 0.0573 µM) | 0.03 µg/mL (≈ 0.0573 µM) | 0.06 µg/mL (≈ 0.115 µM) | 0.06 µg/mL (≈ 0.115 µM) | 0.016 µg/mL (≈ 0.0306 µM) | 0.03 µg/mL (≈ 0.0573 µM) | > 128 µg/mL | 0.06 µg/mL (≈ 0.115 µM) | > 128 µg/mL | 32 µg/mL (≈ 61.1 µM) | 0.03 µg/mL (≈ 0.0573 µM) | 1 µg/mL (≈ 1.91 µM) | 0.06 µg/mL (≈ 0.115 µM) | 0.008 µg/mL (≈ 0.0153 µM) | 0.5 µg/mL (≈ 0.955 µM) | 64 µg/mL (≈ 122 µM) | 0.06 µg/mL (≈ 0.115 µM) | 0.06 µg/mL (≈ 0.115 µM) | COC(=O)c1cc2cc3c(c(O)c2c(=O)o1)OC1(CC2=C(O1)C(=O)c1c(O)c(N)cc(O)c1C2=O)CC3O (stereo not drawn) | 0.06 µg/mL (≈ 0.115 µM) | MIC [19]: 2 µg/mL (≈ 3.82 µM); MIC90 [22]: 128 µg/mL (≈ 245 µM); MIC [23]: 128 µg/mL (≈ 245 µM); MIC [24]: 32 µg/mL (≈ 61.1 µM)

Second part, the compound before the results:

Row | Compound | MIC [2] | MIC [3] | MIC [4] | MIC [5] | MIC [6] | MIC [7] | MIC [8] | MIC [9] | MIC [10] | MIC [11] | MIC [12] | MIC [13] | MIC [14] | MIC [15] | MIC [16] | MIC [17] | MIC50 [18] | MIC90 [20] | MIC50 [21] | MIC [1] | other results
4 | COC(=O)c1cc2cc3c(c(O)c2c(=O)o1)OC1(CC2=C(O1)C(=O)c1c(O)c(NCCN)cc(O)c1C2=O)CC3O (stereo not drawn) | > 128 µg/mL | 1 µg/mL (≈ 1.77 µM) | 64 µg/mL (≈ 113 µM) | > 128 µg/mL | 32 µg/mL (≈ 56.5 µM) | 1 µg/mL (≈ 1.77 µM) | 1 µg/mL (≈ 1.77 µM) | > 128 µg/mL | 1 µg/mL (≈ 1.77 µM) | > 128 µg/mL | > 128 µg/mL | 2 µg/mL (≈ 3.53 µM) | 8 µg/mL (≈ 14.1 µM) | 2 µg/mL (≈ 3.53 µM) | 0.5 µg/mL (≈ 0.883 µM) | – | – | – | – | 1 µg/mL (≈ 1.77 µM) | –
5 | COC(=O)c1cc2cc3c(c(O)c2c(=O)o1)OC1(CC2=C(O1)C(=O)c1c(O)c(NCc4ccccc4)cc(O)c1C2=O)CC3O (stereo not drawn) | > 128 µg/mL | 0.5 µg/mL (≈ 0.815 µM) | 0.25 µg/mL (≈ 0.407 µM) | – | 2 µg/mL (≈ 3.26 µM) | 0.06 µg/mL (≈ 0.0978 µM) | 0.13 µg/mL (≈ 0.212 µM) | > 128 µg/mL | 1 µg/mL (≈ 1.63 µM) | > 128 µg/mL | > 128 µg/mL | 1 µg/mL (≈ 1.63 µM) | – | 4 µg/mL (≈ 6.52 µM) | – | – | – | – | – | 0.13 µg/mL (≈ 0.212 µM) | MIC [25]: 32 µg/mL (≈ 52.2 µM)
6 | COC(=O)c1cc2cc3c(c(O)c2c(=O)o1)OC1(Cc2c(O)c4c(c(O)c2O1)C(=O)C(OC)=CC4=O)CC3O (stereo not drawn) | > 128 µg/mL | 0.03 µg/mL (≈ 0.0557 µM) | 0.06 µg/mL (≈ 0.111 µM) | 0.25 µg/mL (≈ 0.464 µM) | 0.03 µg/mL (≈ 0.0557 µM) | 0.06 µg/mL (≈ 0.111 µM) | 0.03 µg/mL (≈ 0.0557 µM) | 32 µg/mL (≈ 59.4 µM) | – | 8 µg/mL (≈ 14.9 µM) | 1 µg/mL (≈ 1.86 µM) | 0.25 µg/mL (≈ 0.464 µM) | 8 µg/mL (≈ 14.9 µM) | 0.06 µg/mL (≈ 0.111 µM) | 0.03 µg/mL (≈ 0.0557 µM) | 8 µg/mL (≈ 14.9 µM) | 1 µg/mL (≈ 1.86 µM) | 8 µg/mL (≈ 14.9 µM) | 8 µg/mL (≈ 14.9 µM) | 0.03 µg/mL (≈ 0.0557 µM) | MIC [26]: 128 µg/mL (≈ 238 µM); MIC [27]: 0.25 µg/mL (≈ 0.464 µM); MIC [28]: 0.06 µg/mL (≈ 0.111 µM); MIC90 [22]: 2 µg/mL (≈ 3.71 µM)
